Test results from ChEMBL document CHEMBL3097999, “Synthesis and biological evaluation of novel substituted 1,3,4-thiadiazole and 2,6-di aryl substituted imidazo [2,1-b] [1,3,4] thiadiazole derivatives” (2014).

Experiments:
Type in all cases: functional
Details in all cases: read-out: DIZ
[1] = tested on: Pseudomonas aeruginosa; test: Antimicrobial activity against Pseudomonas aeruginosa at 0.5 mg/ml by well plate method
Outline: (§1)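 Agar well-plate diffusion against E. coli, B. subtilis and P. aeruginosa. Test compounds dissolved in DMSO at 1 and 0.5 mg/mL and placed in wells. Streptomycin was the reference drug. Read-out is the zone of inhibition.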

[2] = tested on: Pseudomonas aeruginosa; test: Antimicrobial activity against Pseudomonas aeruginosa at 1 mg/ml by well plate method; outline: as §1
[3] = tested on: Bacillus subtilis; test: Antimicrobial activity against Bacillus subtilis at 0.5 mg/ml by well plate method; outline: as §1
[4] = tested on: Bacillus subtilis; test: Antimicrobial activity against Bacillus subtilis at 1 mg/ml by well plate method; outline: as §1
[5] = tested on: Escherichia coli; test: Antimicrobial activity against Escherichia coli at 0.5 mg/ml by well plate method; outline: as §1
[6] = tested on: Escherichia coli; test: Antimicrobial activity against Escherichia coli at 1 mg/ml by well plate method; outline: as §1
[7] = tested on: Candida albicans; test: Antimicrobial activity against Candida albicans at 0.5 mg/ml by well plate method
Outline: (§2)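 Fungal well-plate diffusion against Candida albicans, Aspergillus flavus and Chrysosporium keratinophilum. Compounds in DMSO at 1 and 0.5 mg/mL, with fluconazole as the reference drug. Activity scored as the zone of inhibition.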

[8] = tested on: Candida albicans; test: Antimicrobial activity against Candida albicans at 1 mg/ml by well plate method; outline: as §2
[9] = tested on: Chrysosporium keratinophilum; test: Antimicrobial activity against Chrysosporium keratinophilum at 0.5 mg/ml by well plate method; outline: as §2
[10] = tested on: Aspergillus flavus; test: Antimicrobial activity against Aspergillus flavus at 0.5 mg/ml by well plate method; outline: as §2
[11] = tested on: Chrysosporium keratinophilum; test: Antimicrobial activity against Chrysosporium keratinophilum at 1 mg/ml by well plate method; outline: as §2
[12] = tested on: Aspergillus flavus; test: Antimicrobial activity against Aspergillus flavus at 1 mg/ml by well plate method; outline: as §2

Row | SMILES | zone of inhibition at 500 µg/mL [1] [mm] | zone of inhibition at 1000 µg/mL [2] [mm] | zone of inhibition at 500 µg/mL [3] [mm] | zone of inhibition at 1000 µg/mL [4] [mm] | zone of inhibition at 500 µg/mL [5] [mm] | zone of inhibition at 1000 µg/mL [6] [mm] | zone of inhibition at 500 µg/mL [7] [mm] | zone of inhibition at 1000 µg/mL [8] [mm] | zone of inhibition at 500 µg/mL [9] [mm] | zone of inhibition at 500 µg/mL [10] [mm] | zone of inhibition at 1000 µg/mL [11] [mm] | zone of inhibition at 1000 µg/mL [12] [mm]
1 | COc1ccc(-c2cn3nc(-c4ccc(N5CCN(C)CC5)c([N+](=O)[O-])c4)sc3n2)cc1 | 3 | 5 | 3 | 5 | 4 | 6 | – | – | – | – | – | –
2 | COc1ccc(-c2cn3nc(-c4ccc(NCC5CCCO5)c([N+](=O)[O-])c4)sc3n2)cc1 (stereo unspecified) | 9 | 13 | 8 | 10 | 10 | 13 | 5 | 7 | 6 | 6 | 8 | 9
3 | CCN(CC)c1ccc(-c2nn3cc(-c4ccc(OC)cc4)nc3s2)cc1[N+](=O)[O-] | 1 | 3 | 3 | 5 | 4 | 6 | 5 | 6 | 3 | 3 | 5 | 5
4 | CC(C)(C)C(=O)Nc1nnc(-c2ccc(N3CCC(c4ccc(C(F)(F)F)cc4)CC3)c([N+](=O)[O-])c2)s1 | 6 | 7 | 5 | 7 | 5 | 8 | 4 | 7 | 5 | 5 | 7 | 8
5 | COc1ccc(-c2cn3nc(-c4ccc(NC5CCCCC5)c([N+](=O)[O-])c4)sc3n2)cc1 | 7 | 9 | 7 | 10 | 9 | 11 | 7 | 9 | 5 | 6 | 7 | 8
6 | OC(Cn1cncn1)(Cn1cncn1)c1ccc(F)cc1F [FLUCONAZOLE] | – | – | – | – | – | – | 20 | 22 | 15 | 10 | 17 | 13
7 | CC(C)(C)C(=O)Nc1nnc(-c2ccc(NC3CCCCC3)c([N+](=O)[O-])c2)s1 | 7 | 9 | 6 | 8 | 8 | 10 | 7 | 9 | 4 | 5 | 6 | 7
8 | CC(C)(C)C(=O)Nc1nnc(-c2ccc(N3CCCC3)c([N+](=O)[O-])c2)s1 | 4 | 6 | 1 | 3 | 3 | 5 | 5 | 6 | 3 | 4 | 5 | 6
9 | CC(C)(C)C(=O)Nc1nnc(-c2ccc(N3CCOCC3)c([N+](=O)[O-])c2)s1 | 10 | 13 | 9 | 11 | 10 | 12 | 3 | 5 | 2 | 2 | 4 | 5
10 | CN[C@@H]1[C@H](O[C@H]2[C@H](O[C@H]3[C@H](O)[C@@H](O)[C@H](N=C(N)N)[C@@H](O)[C@@H]3N=C(N)N)O[C@@H](C)[C@]2(O)C=O)O[C@@H](CO)[C@H](O)[C@H]1O [STREPTOMYCIN] | 15 | 19 | 19 | 22 | 17 | 19 | – | – | – | – | – | –
11 | COc1ccc(-c2cn3nc(-c4ccc(N5CCCC5)c([N+](=O)[O-])c4)sc3n2)cc1 | 4 | 6 | 7 | 9 | 5 | 8 | 5 | 7 | 4 | 5 | 6 | 7
12 | COc1ccc(-c2cn3nc(-c4ccc(NCc5ccc(F)cc5F)c([N+](=O)[O-])c4)sc3n2)cc1 | 2 | 4 | 2 | 4 | 1 | 3 | 3 | 5 | 6 | 3 | 8 | 6
13 | CN1CCN(c2ccc(-c3nnc(NC(=O)C(C)(C)C)s3)cc2[N+](=O)[O-])CC1 | 2 | 3 | 3 | 4 | 3 | 5 | 2 | 4 | 2 | – | 4 | 3
14 | CC(C)(C)C(=O)Nc1nnc(-c2ccc(NC3CCCC3)c([N+](=O)[O-])c2)s1 | 2 | 3 | 3 | 4 | 4 | 6 | 2 | 5 | 2 | 2 | 4 | 4
15 | COc1ccc(-c2cn3nc(-c4ccc(N(C)C)c([N+](=O)[O-])c4)sc3n2)cc1 | 4 | 6 | 2 | 3 | 3 | 4 | 3 | 5 | 2 | 2 | 4 | 4
16 | CC(C)(C)C(=O)Nc1nnc(-c2ccc(NCc3ccc(F)cc3F)c([N+](=O)[O-])c2)s1 | 2 | 4 | 2 | 4 | 3 | 5 | 3 | 5 | 5 | 4 | 7 | 6
17 | CC(C)(C)C(=O)Nc1nnc(-c2ccc(Nc3ccc(F)cc3)c([N+](=O)[O-])c2)s1 | 4 | 6 | 3 | 5 | 5 | 7 | 2 | 4 | 4 | 2 | 5 | 3
18 | CCCCNc1ccc(-c2nn3cc(-c4ccc(OC)cc4)nc3s2)cc1[N+](=O)[O-] | 5 | 7 | 4 | 6 | 3 | 5 | 2 | 3 | 1 | – | 3 | 2
